Measurements taken from ChEMBL document CHEMBL2093137, “WHO-TDR NTD Screening”.
Values after ≈ are worked out from the molar mass of the structure shown.

Experiments:
[1] = WHO-TDR: Cytotoxicity; type: toxicity, cell-based; conditions: human, MRC5 cells
[2] = test system: Plasmodium falciparum K1; test: WHO-TDR: Malaria; type: functional, organism-based, Homo sapiens; conditions: Erythrocyte
Procedure, shortened: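 A diverse library of 10,000 compounds from Life Chemicals, filtered for drug-likeness and reactive groups, was screened against the intra-erythrocytic Plasmodium falciparum K1 strain in human red blood cells. Previously published standard procedures were followed, with a reference drug as positive control. Antiplasmodial potency is given as IC50.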

[3] = test system: Trypanosoma cruzi; test: WHO-TDR: Chagas disease; type: functional, organism-based, Homo sapiens; conditions: MRC5
Procedure, shortened: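 Whole-organism screen of a 10,000-compound diverse library from Life Chemicals, filtered for drug-likeness and reactive groups, against intracellular amastigotes of Trypanosoma cruzi Tulahuen CL2 beta-galactosidase strain grown in MRC-5SV2 human lung fibroblast host cells. The assay followed previously published standard procedures, with a reference drug as positive control. Antiparasitic potency is reported as IC50.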

[4] = test system: Trypanosoma brucei brucei; test: WHO-TDR: Human African Trypanosomiasis (HAT); type: functional, organism-based; conditions: Squib-427
Procedure, shortened: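 A diverse library of 10,000 compounds from Life Chemicals, filtered for drug-likeness and reactive groups, was screened against bloodstream forms of Trypanosoma brucei Squib 427 strain in a whole-organism assay. Previously published standard procedures were followed, with reference drugs serving as positive controls. Antiparasitic potency is given as IC50.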

[5] = test system: Leishmania infantum; test: WHO-TDR: Leishmaniasis; type: functional, organism-based, Mus musculus; conditions: Macrophage
Procedure, shortened: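 A diverse library of 10,000 compounds from Life Chemicals, filtered for drug-likeness and reactive groups, was screened against whole organisms. The targets were intracellular amastigotes of Leishmania infantum MHOM/MA(BE)/67 growing in murine peritoneal macrophages. Previously published standard procedures were followed, with a reference drug as positive control. Antiparasitic potency is given as IC50.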

[6] = test system: Schistosoma mansoni; test: WHO-TDR: Schistosomiasis; type: functional; parameters: concentration or dose not given beside the values
Procedure, shortened: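 Larval and/or adult Schistosoma mansoni (Puerto Rican strain) were tested whole against 10,000 diverse compounds from Life Chemicals. The procedure was a previously published standard one, using a reference drug as positive control. Results are expressed as percent inhibition and IC50.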

[7] = test system: Onchocerca ochengi; test: WHO-TDR: Onchocerciasis; type: functional; parameters: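 at 12.5 µM on microfilariae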
Procedure, shortened: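 Onchocerca ochengi or Onchocerca lienalis, animal pathogens used as surrogates for the human parasite, were screened as whole microfilariae against a 10,000-compound diverse library from Life Chemicals. The reported measures of activity are percent inhibition and IC50.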

[8] = test system: Brugia malayi; test: WHO-TDR: Lymphatic Filariasis; type: functional; parameters: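 tested at 10 µM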
Procedure, shortened: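 Percent inhibition and IC50 describe activity against Brugia malayi microfilariae in a whole-organism screen. The screen used previously published standard procedures with reference drugs as positive controls. Compounds came from a diverse Life Chemicals library of 10,000, filtered for drug-likeness and reactive groups.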

| Compound | IC50 [2] | IC50 [4] | IC50 [5] | IC50 [1] | IC50 [3] | % Inhibition [6] | % Inhibition [7] | % Inhibition [8] |
| --- | --- | --- | --- | --- | --- | --- | --- | --- |
| COc1cccc(C(=O)N2CCN(c3ccc(-c4ccccn4)nn3)CC2)c1OC | 0.548 µg/mL (≈ 1.35 µM) | 3.85 µg/mL (≈ 9.49 µM) | 1.81 µg/mL (≈ 4.46 µM) | 5.68 µg/mL (≈ 14 µM) | 0.421 µg/mL (≈ 1.04 µM) | 33.3% | 100% | 33.33% |
| CC(C)CC(=O)N1CCN(c2ccc(-c3ccccn3)nn2)CC1 | 1.13 µg/mL (≈ 3.46 µM) | 3.09 µg/mL (≈ 9.49 µM) | 3.09 µg/mL (≈ 9.49 µM) | 3.86 µg/mL (≈ 11.9 µM) | 0.763 µg/mL (≈ 2.34 µM) | 25% | 100% | 33.33% |
| O=S(=O)(c1cccc(F)c1)N1CCN(c2ccc(-c3ccncc3)nn2)CC1 | > 12 µg/mL | > 12 µg/mL | 0.388 µg/mL (≈ 0.971 µM) | > 12 µg/mL | > 12 µg/mL | 0% | 0% | 33.33% |
| COc1ccc(S(=O)(=O)N2CCN(c3ccc(-c4ccncc4)nn3)CC2)c(OC)c1 | 2.48 µg/mL (≈ 5.62 µM) | > 13.2 µg/mL | 0.429 µg/mL (≈ 0.972 µM) | > 13.2 µg/mL | 5.69 µg/mL (≈ 12.9 µM) | 0% | 0% | 33.33% |
| CS(=O)(=O)N1CCN(c2ccc(-c3ccccn3)nn2)CC1 | > 9.58 µg/mL | > 9.58 µg/mL | > 9.58 µg/mL | > 9.58 µg/mL | 0.22 µg/mL (≈ 0.689 µM) | 0% | 0% | 0% |
| O=S(=O)(c1ccc(Cl)s1)N1CCN(c2ccc(-c3ccccn3)nn2)CC1 | > 12.7 µg/mL | > 12.7 µg/mL | > 12.7 µg/mL | > 12.7 µg/mL | 0.438 µg/mL (≈ 1.04 µM) | 0% | 0% | 0% |
| COc1ccc(C)cc1S(=O)(=O)N1CCN(c2ccc(-c3cccs3)nn2)CC1 | > 12.9 µg/mL | > 12.9 µg/mL | 0.418 µg/mL (≈ 0.971 µM) | > 12.9 µg/mL | > 12.9 µg/mL | 0% | 0% | 0% |
| COc1ccc(-c2cccc(NC(=O)Nc3ccc(C)cc3)c2)nn1 | > 10 µg/mL | > 10 µg/mL | > 10 µg/mL | > 10 µg/mL | 7.36 µg/mL (≈ 22 µM) | 58.3% | 100% | 0% |
| O=C(Nc1nnc(Cc2cccs2)o1)c1cc(Cl)sc1Cl | > 10.8 µg/mL | 0.342 µg/mL (≈ 0.949 µM) | > 10.8 µg/mL | 0.967 µg/mL (≈ 2.68 µM) | 0.632 µg/mL (≈ 1.75 µM) | 0% | 0% | 0% |
| NC(=O)Cc1csc(SCC(=O)c2ccccc2)n1 | > 8.77 µg/mL | > 8.77 µg/mL | 0.284 µg/mL (≈ 0.971 µM) | > 8.77 µg/mL | > 8.77 µg/mL | 16.7% | 0% | 0% |
| CCOC(=O)c1sc(-c2ccccc2)cc1NC(=O)c1ccnn1C | > 10.7 µg/mL | > 10.7 µg/mL | 0.345 µg/mL (≈ 0.971 µM) | > 10.7 µg/mL | > 10.7 µg/mL | 0% | 0% | 0% |
| Cn1nccc1C(=O)Nc1nc2c(s1)CSc1ccccc1-2 | > 9.85 µg/mL | 0.315 µg/mL (≈ 0.959 µM) | 3.19 µg/mL (≈ 9.71 µM) | 0.145 µg/mL (≈ 0.442 µM) | 2.05 µg/mL (≈ 6.23 µM) | 100% | 100% | 0% |
| Cn1nccc1C(=O)Nc1sc(-c2ccccc2)cc1C(N)=O | > 9.79 µg/mL | 3.17 µg/mL (≈ 9.71 µM) | 3.17 µg/mL (≈ 9.71 µM) | 8.31 µg/mL (≈ 25.4 µM) | 6.26 µg/mL (≈ 19.2 µM) | 100% | 0% | 0% |
| O=C(Nc1nnc(-c2ccc(Br)s2)o1)C1CCCN1S(=O)(=O)c1cccs1 (stereo not drawn) | > 14.7 µg/mL | 6.68 µg/mL (≈ 13.6 µM) | 0.475 µg/mL (≈ 0.971 µM) | > 14.7 µg/mL | > 14.7 µg/mL | 8.3% | 0% | 0% |
| Cc1cc(C(=O)Nc2nnc(-c3ccc(Br)s3)o2)nn1C | > 11 µg/mL | > 11 µg/mL | > 11 µg/mL | 3.2 µg/mL (≈ 8.68 µM) | > 11 µg/mL | 8.3% | 100% | 0% |

The next lines start with results.

| IC50 [2] | IC50 [4] | IC50 [5] | Compound | IC50 [1] | IC50 [3] | % Inhibition [6] | % Inhibition [7] | % Inhibition [8] |
| --- | --- | --- | --- | --- | --- | --- | --- | --- |
| > 12.7 µg/mL | > 12.7 µg/mL | > 12.7 µg/mL | CCOc1ncccc1C(=O)N1CCN(c2ccc(-c3ccc(Cl)cc3)nn2)CC1 | > 12.7 µg/mL | 8.92 µg/mL (≈ 21 µM) | 100% | 0% | 0% |
| 4.13 µg/mL (≈ 12.3 µM) | 3.2 µg/mL (≈ 9.49 µM) | 0.328 µg/mL (≈ 0.972 µM) | O=C(C1CCCC1)N1CCN(c2ccc(-c3ccccn3)nn2)CC1 | 4.9 µg/mL (≈ 14.5 µM) | 1.19 µg/mL (≈ 3.52 µM) | 41.7% | 0% | 33.33% |
| 0.731 µg/mL (≈ 2.08 µM) | 0.409 µg/mL (≈ 1.16 µM) | 0.341 µg/mL (≈ 0.97 µM) | O=C(CC1CCCC1)N1CCN(c2ccc(-c3ccccn3)nn2)CC1 | 5.57 µg/mL (≈ 15.9 µM) | 0.466 µg/mL (≈ 1.33 µM) | 33.3% | 0% | 33.33% |
| > 11.6 µg/mL | > 11.6 µg/mL | 0.376 µg/mL (≈ 0.97 µM) | O=S(=O)(c1cccnc1)N1CCN(c2ccc(-c3cccs3)nn2)CC1 | > 11.6 µg/mL | > 11.6 µg/mL | 0% | 0% | 50% |
| > 11.3 µg/mL | > 11.3 µg/mL | > 11.3 µg/mL | O=C(Nc1ccc(F)cc1)Nc1cccc(-c2ccc(N3CCCC3)nn2)c1 | > 11.3 µg/mL | > 11.3 µg/mL | 0% | 100% | 0% |
| > 9.4 µg/mL | 0.383 µg/mL (≈ 1.22 µM) | > 9.4 µg/mL | Cc1ccc(C(=O)Nc2nnc(Cc3cccs3)o2)cc1C | > 9.4 µg/mL | 3.01 µg/mL (≈ 9.61 µM) | 25% | 0% | 50% |
| > 10.4 µg/mL | 3.35 µg/mL (≈ 9.71 µM) | 0.336 µg/mL (≈ 0.973 µM) | CCSc1ccccc1C(=O)Nc1nnc(Cc2cccs2)o1 | 9.48 µg/mL (≈ 27.5 µM) | 3.48 µg/mL (≈ 10.1 µM) | 33.3% | 0% | 0% |
| > 12 µg/mL | 5.07 µg/mL (≈ 12.6 µM) | > 12 µg/mL | O=C(Cc1csc(SCC(=O)c2ccccc2)n1)NCCC1=CCCCC1 | > 12 µg/mL | 3.65 µg/mL (≈ 9.11 µM) | 33.3% | 100% | 0% |
| > 13.2 µg/mL | > 13.2 µg/mL | 0.428 µg/mL (≈ 0.972 µM) | COc1ccc(-c2ccc(N3CCN(C(=O)c4c(F)cccc4F)CC3)nn2)cc1OC | > 13.2 µg/mL | > 13.2 µg/mL | 8.3% | 0% | 0% |
| > 14.5 µg/mL | 4.75 µg/mL (≈ 9.83 µM) | 4.69 µg/mL (≈ 9.71 µM) | CN(C1CC1)S(=O)(=O)c1ccc(C(=O)Nc2nnc(-c3ccc(Br)s3)o2)cc1 | 3.91 µg/mL (≈ 8.09 µM) | 4.76 µg/mL (≈ 9.85 µM) | 0% | 100% | 0% |
| > 10.2 µg/mL | > 10.2 µg/mL | 0.331 µg/mL (≈ 0.97 µM) | O=C(Nc1nnc(-c2ccc(Br)s2)o1)c1ccno1 | > 10.2 µg/mL | > 10.2 µg/mL | 16.7% | 0% | 0% |
